The target of assay [1] is T1, Endothelial lipase (Homo sapiens) (UniProt Q9Y5X9).
T1 sequence (whole entry): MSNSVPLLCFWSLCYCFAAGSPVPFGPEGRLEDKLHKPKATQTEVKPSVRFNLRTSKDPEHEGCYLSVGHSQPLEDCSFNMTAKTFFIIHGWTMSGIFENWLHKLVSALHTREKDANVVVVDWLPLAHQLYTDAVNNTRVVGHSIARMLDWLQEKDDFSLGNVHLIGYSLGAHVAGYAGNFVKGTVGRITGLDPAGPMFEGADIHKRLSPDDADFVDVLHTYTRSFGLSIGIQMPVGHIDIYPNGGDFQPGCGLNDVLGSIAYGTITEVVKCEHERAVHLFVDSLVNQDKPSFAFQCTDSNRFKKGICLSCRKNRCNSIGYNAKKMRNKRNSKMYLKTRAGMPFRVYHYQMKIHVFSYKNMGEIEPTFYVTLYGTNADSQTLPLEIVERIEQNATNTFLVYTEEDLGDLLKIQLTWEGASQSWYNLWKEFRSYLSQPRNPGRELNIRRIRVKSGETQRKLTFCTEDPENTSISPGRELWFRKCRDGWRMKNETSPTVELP
Briefly: Inhibition of human endothelial lipase expressed using recombinant adenovirus using glycerol-tri[9,10(n)-3H]oleate at 50 uM after 1 hr by vesicle assay. In a few lines:
(§1)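 Vesicle-based substrate system with the test agent at a single 50 μM concentration; percent inhibition of lipase activity reported.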

The target in assay [2] is T2, Lipoprotein lipase (Homo sapiens) (UniProt P06858).
T2 sequence (whole entry): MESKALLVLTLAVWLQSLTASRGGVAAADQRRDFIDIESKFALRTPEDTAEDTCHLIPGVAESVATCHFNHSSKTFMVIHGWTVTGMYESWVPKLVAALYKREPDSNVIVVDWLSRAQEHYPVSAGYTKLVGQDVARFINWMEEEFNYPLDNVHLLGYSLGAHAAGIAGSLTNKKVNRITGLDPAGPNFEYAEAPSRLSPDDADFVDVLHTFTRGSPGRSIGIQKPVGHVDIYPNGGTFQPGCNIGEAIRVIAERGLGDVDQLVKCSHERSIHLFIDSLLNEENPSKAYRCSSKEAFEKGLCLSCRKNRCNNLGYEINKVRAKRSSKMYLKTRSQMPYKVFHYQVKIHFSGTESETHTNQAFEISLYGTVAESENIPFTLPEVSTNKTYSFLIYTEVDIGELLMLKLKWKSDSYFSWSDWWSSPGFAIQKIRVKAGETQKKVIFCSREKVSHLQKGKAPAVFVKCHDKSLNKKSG
Briefly: Inhibition of human lipoprotein lipase expressed using recombinant adenovirus using glycerol-tri[9,10(n)-3H]oleate at 50 uM after 1 hr by vesicle assay. In a few lines: as §1

In assay [3] the target is T3, Endothelial lipase (Homo sapiens, UniProt Q9Y5X9).
T3 sequence (Q9Y5X9 whole entry): T1 sequence (whole entry)
In words: Inhibition of human endothelial lipase expressed using recombinant adenovirus using glycerol-tri[9,10(n)-3H]oleate after 1 hr by vesicle assay. In a few lines:
(§2)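 Vesicle (interfacial catalysis) substrate system; IC50 taken as mean of two independent experiments, each run in duplicate.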

Assay [4] concerns the target T4, Lipoprotein lipase (Homo sapiens, UniProt P06858).
T4 sequence (P06858 whole entry): T2 sequence (whole entry)
In words: Inhibition of human lipoprotein lipase expressed using recombinant adenovirus using glycerol-tri[9,10(n)-3H]oleate after 1 hr by vesicle assay. The method in brief:
as §2

Assay [5] is filed under the species Homo sapiens. In words: Selectivity ratio of IC50 for human lipoprotein lipase to IC50 for human endothelial lipase by vesicle assay. In a few lines:
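Ratio of lipoprotein lipase IC50 to endothelial lipase IC50, both from vesicle assays; unitless.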

Assay [6] has as its target T3, Endothelial lipase. Briefly: Inhibition of human endothelial lipase overexpressed in HUVEC cells using bis-BD-PC and mono-BD-TG as substrate incubated for 10 mins prior to substrate addition by micelle assay. The class given is cell-based. In a few lines:
(§3)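 Detergent micelle system, which removes interfacial catalysis and gives direct access to the active site; IC50 taken as mean of two independent experiments, each run in duplicate.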

Assay [7] deals with T4, Lipoprotein lipase. In words: Inhibition of human lipoprotein lipase expressed in HEK293 cells using bis-BD-PC and mono-BD-TG as substrate incubated for 10 mins prior to substrate addition by micelle assay. The method in brief:
as §3

For assay [8], the species on record is Homo sapiens. Briefly: Selectivity ratio of IC50 for human lipoprotein lipase by micelle assay to IC50 for human endothelial lipase by micelle assay. The method in brief: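 Ratio of lipoprotein lipase IC50 to endothelial lipase IC50, both from micelle assays; unitless.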

We go through 29 compounds from ChEMBL document CHEMBL1949556, “Design and synthesis of boronic acid inhibitors of endothelial lipase” (Bioorg Med Chem Lett, 2012).

A value given as a limit tells only on which side of the number the result lay.

On to `CCCCCCCCCCCCCCCC#N`, for which the inhibition in assay [1] amounted to 4%; in assay [2] it was 14%.

Consider `CCCCCCCCCCCCCCCB(O)O`, for which the inhibition turned out to be 90% in assay [1] and 63% in assay [2].

With `CC1(C)OB(c2ccc(-c3ccccc3)cc2)OC1(C)C`, the IC50 at Endothelial lipase [3] was 1 µM; on Lipoprotein lipase [4], 4.4 µM; on Endothelial lipase [6], 1 µM; against Lipoprotein lipase [7], 12 µM. Moreover, the Ratio IC50 in the assay listed under Homo sapiens [5] is 4.4; in the assay listed under Homo sapiens [8], 12.

With `CCCCCCCCCc1ccc(B(O)O)cc1`, the IC50 at Endothelial lipase [3] came out at 1 µM; at Lipoprotein lipase [4] it was 42 µM; against Endothelial lipase [6], 0.1 µM; on Lipoprotein lipase [7] it was 1.4 µM. For the same compound, the Ratio IC50 in the assay listed under Homo sapiens [5] is 42; in the assay listed under Homo sapiens [8], 14.

`CCCc1ccc(B(O)O)cc1`: the 50% inhibitory concentration (IC50) was determined as 2 µM at Endothelial lipase [3], 8 µM on Lipoprotein lipase [4], 4 µM on Endothelial lipase [6] and 12.5 µM against Lipoprotein lipase [7]. For the same compound, the Ratio IC50 in the assay listed under Homo sapiens [5] was determined as 4; in the assay listed under Homo sapiens [8], 3.1.

For the compound `CCCCCCCCCc1ccccc1B(O)O`, the half-inhibitory concentration (IC50) was 50 µM at Endothelial lipase [3], more than 50 µM on Lipoprotein lipase [4], 11 µM at Endothelial lipase [6] and more than 500 µM at Lipoprotein lipase [7]. Besides, in the assay listed under Homo sapiens [8], the Ratio IC50 was more than 50.

For `CCCCCc1cccc(B2OC(C)(C)C(C)(C)O2)c1`, the half-inhibitory concentration (IC50) on Endothelial lipase [3] was determined as 4.2 µM; at Lipoprotein lipase [4], 45 µM; on Endothelial lipase [6] it was 35 µM; at Lipoprotein lipase [7] it was 100 µM. Further, the Ratio IC50 in the assay listed under Homo sapiens [5] turned out to be 11; in the assay listed under Homo sapiens [8], 2.8.

For `CCCCCc1ccc(B2OC(C)(C)C(C)(C)O2)cc1`, the 50% inhibitory concentration (IC50) on Endothelial lipase [3] came to 2.6 µM; at Lipoprotein lipase [4], 50 µM; against Endothelial lipase [6], 1.1 µM; against Lipoprotein lipase [7], 21 µM. The Ratio IC50 in the assay listed under Homo sapiens [5] and in the assay listed under Homo sapiens [8] was 19 in each case.

Consider `CCCCCCCc1ccc(B(O)O)cc1`, for which the half-inhibitory concentration (IC50) at Endothelial lipase [3] stood at 1.7 µM; at Lipoprotein lipase [4] it was 30 µM; against Endothelial lipase [6] it was 0.32 µM; on Lipoprotein lipase [7], 9 µM. In addition, the results for the Ratio IC50 in the assay listed under Homo sapiens [5] and in the assay filed under Homo sapiens [8] were 18 and 28, respectively.

Regarding `CCCCCCCCCCCCCCCC(=O)CCl`, the inhibition in assay [1] is 10%; in assay [2], -10%.

For the compound `CC1(C)OB(c2ccc(-c3ccc(F)cc3)cc2)OC1(C)C`, the IC50 turned out to be 1.6 µM on Endothelial lipase [3], 55 µM on Lipoprotein lipase [4], 1.1 µM against Endothelial lipase [6] and 33 µM at Lipoprotein lipase [7]. Also, the values for the Ratio IC50 in the assay listed under Homo sapiens [5] and in the assay listed under Homo sapiens [8] were 34 and 30, respectively.

`CCCCCc1ccc(B(O)O)cc1`: the 50% inhibitory concentration (IC50) is 1 µM on Endothelial lipase [3], 15 µM at Lipoprotein lipase [4], 0.47 µM against Endothelial lipase [6] and 3.8 µM on Lipoprotein lipase [7]. In addition, the Ratio IC50 worked out at 15 in the assay filed under Homo sapiens [5] and 8 in the assay listed under Homo sapiens [8].

As to `CC1(C)OB(c2ccc(-c3ccc4ccccc4c3)cc2)OC1(C)C`, the half-inhibitory concentration (IC50) on Endothelial lipase [3] was 2 µM; at Lipoprotein lipase [4] it was 22 µM; against Endothelial lipase [6], 1.7 µM; against Lipoprotein lipase [7], 15 µM. Moreover, the Ratio IC50 in the assay filed under Homo sapiens [5] came out at 11; in the assay listed under Homo sapiens [8] it was 8.8.

As for `CCCCCCCCCc1cccc(B(O)O)c1`, the IC50 is 2.8 µM at Endothelial lipase [3], more than 50 µM on Lipoprotein lipase [4], 5 µM on Endothelial lipase [6] and 95 µM against Lipoprotein lipase [7]. The figures for the Ratio IC50 in the assay listed under Homo sapiens [5] and in the assay filed under Homo sapiens [8] were more than 20 and 19, respectively.

Turning to `CCCCCCCCCc1ccc(B2OC(C)(C)C(C)(C)O2)cc1`, the IC50 on Endothelial lipase [3] is 2.5 µM; at Lipoprotein lipase [4] it was 50 µM; at Endothelial lipase [6], 1 µM; against Lipoprotein lipase [7], 15 µM. The Ratio IC50 worked out at 20 in the assay filed under Homo sapiens [5] and 15 in the assay filed under Homo sapiens [8].

With `CCCCCCCc1ccc(B2OC(C)(C)C(C)(C)O2)cc1`, the 50% inhibitory concentration (IC50) at Endothelial lipase [3] is 3.5 µM; on Lipoprotein lipase [4], 55 µM; on Endothelial lipase [6], 1.1 µM; against Lipoprotein lipase [7], 19 µM. Also, the Ratio IC50 in the assay filed under Homo sapiens [5] turned out to be 16; in the assay listed under Homo sapiens [8] it was 17.

For the compound `CCCCCc1cccc(B(O)O)c1`, the IC50 at Endothelial lipase [3] worked out at 12.8 µM; at Lipoprotein lipase [4] it was 50 µM; against Endothelial lipase [6], 22 µM; on Lipoprotein lipase [7], 85 µM. The Ratio IC50 amounted to 4 in the assay filed under Homo sapiens [5] and 3.8 in the assay filed under Homo sapiens [8].

For `CCCc1ccc(B2OC(C)(C)C(C)(C)O2)cc1`, the IC50 worked out at 5 µM on Endothelial lipase [3], 25 µM on Lipoprotein lipase [4], 6 µM against Endothelial lipase [6] and 25 µM against Lipoprotein lipase [7]. In addition, the Ratio IC50 in the assay filed under Homo sapiens [5] stood at 5; in the assay listed under Homo sapiens [8] it was 4.1.

For the compound `CCCCCCCCCCCCCCCC=O`, the inhibition in assay [1] is 7%; in assay [2], -1%.

As to `CC1(C)OB(c2ccc(-c3ccco3)cc2)OC1(C)C`, the IC50 came out at 1.9 µM at Endothelial lipase [3], 9.6 µM on Lipoprotein lipase [4], 1.3 µM at Endothelial lipase [6] and 35 µM on Lipoprotein lipase [7]. Besides, the figures for the Ratio IC50 in the assay filed under Homo sapiens [5] and in the assay filed under Homo sapiens [8] were 5 and 27, respectively.

Take `CCCCCCCCCCCc1ccc(B2OC(C)(C)C(C)(C)O2)cc1`: the half-inhibitory concentration (IC50) on Endothelial lipase [3] was 4.5 µM; on Lipoprotein lipase [4] it was more than 50 µM; against Endothelial lipase [6], 1.4 µM; at Lipoprotein lipase [7], 15 µM. In addition, the Ratio IC50 in the assay listed under Homo sapiens [8] worked out at 11.

Turning to `CCCCCCCCCCCCCCCC(=O)C=[N+]=[N-]`, the inhibition in assay [2] worked out at 20%.

`Cc1ccc(B(O)O)cc1` [TOLYL BORONIC ACID]: the figures for the 50% inhibitory concentration (IC50) on Lipoprotein lipase [4], against Endothelial lipase [6] and against Lipoprotein lipase [7] were 9 µM, 22 µM and 25 µM, respectively. Also, the Ratio IC50 worked out at 0.5 in the assay filed under Homo sapiens [5] and 1.1 in the assay listed under Homo sapiens [8].

As to `CCc1ccc(B(O)O)cc1`, the IC50 amounted to 9 µM at Lipoprotein lipase [4], 19 µM on Endothelial lipase [6] and 20 µM at Lipoprotein lipase [7]. Also, the values for the Ratio IC50 in the assay filed under Homo sapiens [5] and in the assay listed under Homo sapiens [8] were 0.3 and 1, respectively.

As to `CC1(C)OB(c2ccc(-c3cccs3)cc2)OC1(C)C`, the IC50 at Endothelial lipase [3] was 1.9 µM; on Lipoprotein lipase [4], 7 µM; at Endothelial lipase [6] it was 1.6 µM; against Lipoprotein lipase [7] it was 40 µM. Further, the Ratio IC50 in the assay filed under Homo sapiens [5] was found to be 3.7; in the assay filed under Homo sapiens [8], 25.

With `CCCCCCCCCCCCCCCC(=O)C(F)(F)F`, the figures for the inhibition in assay [1] and in assay [2] were 56% and 14%, respectively.

For the compound `CC1(C)OB(c2ccc(-c3ccsc3)cc2)OC1(C)C`, the IC50 came out at 1.3 µM on Endothelial lipase [3], 13 µM at Lipoprotein lipase [4], 3.1 µM against Endothelial lipase [6] and 36 µM against Lipoprotein lipase [7]. In addition, the Ratio IC50 in the assay listed under Homo sapiens [5] was 10; in the assay filed under Homo sapiens [8], 12.

Regarding `CC1(C)OB(c2ccc(-c3ccoc3)cc2)OC1(C)C`, the IC50 is 2.8 µM on Endothelial lipase [3], 15 µM on Lipoprotein lipase [4], 2.9 µM at Endothelial lipase [6] and 33 µM against Lipoprotein lipase [7]. The Ratio IC50 was 5.4 in the assay listed under Homo sapiens [5] and 11 in the assay filed under Homo sapiens [8].

As for `CCCCCCCCCCCc1ccc(B(O)O)cc1`, the IC50 on Endothelial lipase [3] was determined as 2 µM; at Lipoprotein lipase [4] it was 50 µM; on Endothelial lipase [6], 0.2 µM; against Lipoprotein lipase [7], 1.5 µM. The results for the Ratio IC50 in the assay listed under Homo sapiens [5] and in the assay filed under Homo sapiens [8] were 25 and 7.5, respectively.
